According to ChEMBL document CHEMBL5550118, “Human mitochondrial glutathione transferases: Kinetic parameters and accommodation of a mitochondria-targeting group in substrates” (Bioorg Med Chem, 2024):

Assays:
[1] = GSH reactivity in […] at 30 degreeC assessed as second-order reaction rate constant; format: ADME; details: buffer
[2] = substrate: O=[N+]([O-])c1ccc(Cl)c([N+](=O)[O-])c1; test: Substrate activity at N-terminal His6 tagged human GSTK1-1 expressed in Escherichia coli BL21(DE3) assessed as catalytic constant at pH 8 at 30 degreeC by Michaelis-Menten analysis
Outline: (§1)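 His6/TEV-tagged human GST was expressed in E. coli BL21(DE3) and purified on Ni-NTA. Assays used 0.1 M HEPES-HCl, pH 8, 30 °C. One substrate was varied: CDNB or chloronitrobenzene derivatives (derivatives 0.0625–2 mM) with 10 mM GSH, or GSH with 1 mM CDNB. Initial conjugate-formation rates were read at substrate-specific wavelengths, in triplicate. Triplicate background rates were subtracted. Enzyme amount was adjusted as needed. Fit by Michaelis–Menten non-linear regression or Lineweaver–Burk.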

[3] = substrate: O=[N+]([O-])c1ccc(Cl)c([N+](=O)[O-])c1; test: Substrate activity at N-terminal His6 tagged human GSTK1-1 expressed in Escherichia coli BL21(DE3) assessed as Km at pH 8 at 30 degreeC by Michaelis-Menten analysis; outline: as §1
[4] = substrate: O=[N+]([O-])c1cc([N+](=O)[O-])c(NCCCC[P+](c2ccccc2)(c2ccccc2)c2ccccc2)cc1Cl; test: (§2) Substrate activity at N-terminal His6 tagged human GSTK1-1 expressed in Escherichia coli BL21(DE3) assessed as Kcat/Km at pH 8 at 30 degreeC by Michaelis-Menten analysis; outline: as §1
[5] = substrate: O=[N+]([O-])c1ccc(Cl)c([N+](=O)[O-])c1; test: as §2; outline: as §1
[6] = substrate: COC(=O)c1cc([N+](=O)O)ccc1Cl; test: Substrate activity at N-terminal His6 tagged human GSTK1-1 expressed in Escherichia coli BL21(DE3) assessed as catalytic constant at pH 8 at 30 degreeC by Lineweaver-Burk plot analysis
Outline: (§3)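 N-terminal His6/TEV-tagged enzyme was expressed in E. coli BL21(DE3) by IPTG induction at 15 °C and purified on Ni-NTA. Assays used 0.1 M HEPES-HCl pH 8, 30°C, with GSH fixed at 10 mM and substrate varied from 0.0625 to 2 mM. Conjugate formation was read by UV absorbance, and initial rates were measured in triplicate after subtracting the background rate. Constants came from a double-reciprocal Lineweaver-Burk fit.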

[7] = substrate: COC(=O)c1cc([N+](=O)O)ccc1Cl; test: (§4) Substrate activity at N-terminal His6 tagged human GSTK1-1 expressed in Escherichia coli BL21(DE3) assessed as Kcat/Km at pH 8 at 30 degreeC by Lineweaver-Burk plot analysis; outline: as §3
[8] = substrate: COC(=O)c1ccc(Cl)c([N+](=O)[O-])c1; test: as §4; outline: as §3
[9] = substrate: O=[N+]([O-])c1ccc(Cl)c([N+](=O)[O-])c1; test: Substrate activity at N-terminal His6 tagged human GSTA4-4 expressed in Escherichia coli BL21(DE3) assessed as catalytic constant at pH 6.5 at 30 degreeC by Michaelis-Menten analysis
Outline: (§5)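 N-terminal His6/TEV-tagged human enzyme, expressed in E. coli BL21(DE3) and Ni-NTA purified. Run in 0.1 M sodium phosphate, pH 6.5, 30 °C. CDNB was varied with GSH fixed at 10 mM, or GSH was varied with CDNB fixed at 1 mM (GSH constants apparent). Conjugate formation read at 340 nm as initial rates over ≥1 min, in triplicate. A single background rate was subtracted, then fitted to Michaelis–Menten by non-linear regression.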

[10] = substrate: O=[N+]([O-])c1ccc(Cl)c([N+](=O)[O-])c1; test: Substrate activity at N-terminal His6 tagged human GSTA4-4 expressed in Escherichia coli BL21(DE3) assessed as Km at pH 6.5 at 30 degreeC by Michaelis-Menten analysis; outline: as §5
[11] = substrate: O=[N+]([O-])c1ccc(Cl)c([N+](=O)[O-])c1; test: Substrate activity at N-terminal His6 tagged human GSTA4-4 expressed in Escherichia coli BL21(DE3) assessed as Kcat/Km at pH 6.5 at 30 degreeC by Michaelis-Menten analysis; outline: as §5
[12] = substrate: O=[N+]([O-])c1ccc(Cl)c([N+](=O)[O-])c1; test: Substrate activity at N-terminal His6 tagged human GSTA4-4 expressed in Escherichia coli BL21(DE3) assessed as catalytic constant at pH 8 at 30 degreeC by Michaelis-Menten analysis; outline: as §1
[13] = substrate: O=[N+]([O-])c1ccc(Cl)c([N+](=O)[O-])c1; test: Substrate activity at N-terminal His6 tagged human GSTA4-4 expressed in Escherichia coli BL21(DE3) assessed as Km at pH 8 at 30 degreeC by Michaelis-Menten analysis; outline: as §1
[14] = substrate: O=[N+]([O-])c1cc([N+](=O)[O-])c(NCCCC[P+](c2ccccc2)(c2ccccc2)c2ccccc2)cc1Cl; test: (§6) Substrate activity at N-terminal His6 tagged human GSTA4-4 expressed in Escherichia coli BL21(DE3) assessed as Kcat/Km at pH 8 at 30 degreeC by Michaelis-Menten analysis; outline: as §1
[15] = substrate: O=[N+]([O-])c1ccc(Cl)c([N+](=O)[O-])c1; test: as §6; outline: as §1
[16] = substrate: COC(=O)c1cc([N+](=O)O)ccc1Cl; test: Substrate activity at N-terminal His6 tagged human GSTA4-4 expressed in Escherichia coli BL21(DE3) assessed as catalytic constant at pH 8 at 30 degreeC by Lineweaver-Burk plot analysis; outline: as §3
[17] = substrate: COC(=O)c1cc([N+](=O)O)ccc1Cl; test: (§7) Substrate activity at N-terminal His6 tagged human GSTA4-4 expressed in Escherichia coli BL21(DE3) assessed as Kcat/Km at pH 8 at 30 degreeC by Lineweaver-Burk plot analysis; outline: as §3
[18] = substrate: COC(=O)c1ccc(Cl)c([N+](=O)[O-])c1; test: as §7; outline: as §3
[19] = substrate: O=C(NCCCCC[P+](c1ccccc1)(c1ccccc1)c1ccccc1)c1ccc(Cl)c([N+](=O)[O-])c1; test: as §7; outline: as §3
[20] = substrate: O=[N+]([O-])c1ccc(Cl)c([N+](=O)[O-])c1; test: Substrate activity at N-terminal His6 tagged human GSTA1-1 expressed in Escherichia coli BL21(DE3) assessed as catalytic constant at pH 6.5 at 30 degreeC by Michaelis-Menten analysis; outline: as §5
[21] = substrate: O=[N+]([O-])c1ccc(Cl)c([N+](=O)[O-])c1; test: Substrate activity at N-terminal His6 tagged human GSTA1-1 expressed in Escherichia coli BL21(DE3) assessed as Km at pH 6.5 at 30 degreeC by Michaelis-Menten analysis; outline: as §5
[22] = substrate: O=[N+]([O-])c1ccc(Cl)c([N+](=O)[O-])c1; test: Substrate activity at N-terminal His6 tagged human GSTA1-1 expressed in Escherichia coli BL21(DE3) assessed as Kcat/Km at pH 6.5 at 30 degreeC by Michaelis-Menten analysis; outline: as §5
[23] = substrate: O=[N+]([O-])c1ccc(Cl)c([N+](=O)[O-])c1; test: Substrate activity at N-terminal His6 tagged human GSTA1-1 expressed in Escherichia coli BL21(DE3) assessed as catalytic constant at pH 8 at 30 degreeC by Michaelis-Menten analysis; outline: as §1
[24] = substrate: O=[N+]([O-])c1ccc(Cl)c([N+](=O)[O-])c1; test: Substrate activity at N-terminal His6 tagged human GSTA1-1 expressed in Escherichia coli BL21(DE3) assessed as Km at pH 8 at 30 degreeC by Michaelis-Menten analysis; outline: as §1
[25] = substrate: O=[N+]([O-])c1cc([N+](=O)[O-])c(NCCCC[P+](c2ccccc2)(c2ccccc2)c2ccccc2)cc1Cl; test: (§8) Substrate activity at N-terminal His6 tagged human GSTA1-1 expressed in Escherichia coli BL21(DE3) assessed as Kcat/Km at pH 8 at 30 degreeC by Michaelis-Menten analysis; outline: as §1
[26] = substrate: O=[N+]([O-])c1ccc(Cl)c([N+](=O)[O-])c1; test: as §8; outline: as §1
[27] = substrate: O=C(NCCCCC[P+](c1ccccc1)(c1ccccc1)c1ccccc1)c1cc([N+](=O)O)ccc1Cl; test: Substrate activity at N-terminal His6 tagged human GSTA1-1 expressed in Escherichia coli BL21(DE3) assessed as catalytic constant at pH 8 at 30 degreeC by Lineweaver-Burk plot analysis
Outline: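 Assayed in 0.1 M HEPES-HCl pH 8 at 30°C. GSH fixed at 10 mM and chloronitrobenzene substrate varied 0.0625–2 mM. Initial rate of GS-conjugate formation read by UV absorbance at a substrate-specific wavelength. Background chemical rate (triplicate) subtracted. Triplicate rates, kcat from best-line fit of double-reciprocal plot.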

[28] = substrate: COC(=O)c1cc([N+](=O)O)ccc1Cl; test: (§9) Substrate activity at N-terminal His6 tagged human GSTA1-1 expressed in Escherichia coli BL21(DE3) assessed as Kcat/Km at pH 8 at 30 degreeC by Lineweaver-Burk plot analysis; outline: as §3
[29] = substrate: COC(=O)c1ccc(Cl)c([N+](=O)[O-])c1; test: as §9; outline: as §3
[30] = substrate: O=C(NCCCCC[P+](c1ccccc1)(c1ccccc1)c1ccccc1)c1cc([N+](=O)O)ccc1Cl; test: as §9; outline: as §3
[31] = substrate: O=C(NCCCCC[P+](c1ccccc1)(c1ccccc1)c1ccccc1)c1ccc(Cl)c([N+](=O)[O-])c1; test: as §9; outline: as §3

Molecule: O=[N+]([O-])c1cc([N+](=O)[O-])c(NCCCC[P+](c2ccccc2)(c2ccccc2)c2ccccc2)cc1Cl
- K [1]: 1.5 10^-5/mM/s

Molecule: O=[N+]([O-])c1ccc(Cl)c([N+](=O)[O-])c1 [DINITROCHLOROBENZENE]
- K [1]: 5.05 10^-5/mM/s

Molecule: COC(=O)c1ccc(Cl)c([N+](=O)[O-])c1
- K [1]: 2.92 10^-6/mM/s

B1: Glutathione S-transferase kappa 1 (Homo sapiens), Q9Y2Q3 (protein)
chain: MGPLPRTVELFYDVLSPYSWLGFEILCRYQNIWNINLQLRPSLITGIMKDSGNKPPGLLPRKGLYMANDLKLLRHHLQIPIHFPKDFLSVMLEKGSLSAMRFLTAVNLEHPEMLEKASRELWMRVWSRNEDITEPQSILAAAEKAGMSAEQAQGLLEKIATPKVKNQLKETTEAACRYGAFGLPITVAHVDGQTHMLFGSDRMELLAHLLGEKWMGPIPPAVNARL
- kcat [2]: 14.6 s⁻¹
- Km [3]: 1900 µM
- kcat/Km [4]: 287 M⁻¹ s⁻¹
- kcat/Km [5]: 7670 M⁻¹ s⁻¹
- kcat [6]: 9.45 10^-2/s
- kcat/Km [7]: 6.13 10^-2/mM/s
- kcat/Km [8]: 351 M⁻¹ s⁻¹

B2: Glutathione S-transferase A4 (Homo sapiens), O15217 (protein)
chain: MAARPKLHYPNGRGRMESVRWVLAAAGVEFDEEFLETKEQLYKLQDGNHLLFQQVPMVEIDGMKLVQTRSILHYIADKHNLFGKNLKERTLIDMYVEGTLDLLELLIMHPFLKPDDQQKEVVNMAQKAIIRYFPVFEKILRGHGQSFLVGNQLSLADVILLQTILALEEKIPNILSAFPFLQEYTVKLSNIPTIKRFLEPGSKKKPPPDEIYVRTVYNIFRP
- kcat [9]: 14.9 s⁻¹
- Km [10]: 5200 µM
- kcat/Km [11]: 2930 M⁻¹ s⁻¹
- kcat [12]: 4.94 s⁻¹
- Km [13]: 253 µM
- kcat/Km [14]: 32200 M⁻¹ s⁻¹
- kcat/Km [15]: 19500 M⁻¹ s⁻¹
- kcat [16]: 5.61 10^-2/s
- kcat/Km [17]: 5.91 10^-2/mM/s
- kcat/Km [18]: 146 M⁻¹ s⁻¹
- kcat/Km [19]: 2570 M⁻¹ s⁻¹

B3: Glutathione S-transferase A1 (Homo sapiens), P08263 (protein)
chain: MAEKPKLHYFNARGRMESTRWLLAAAGVEFEEKFIKSAEDLDKLRNDGYLMFQQVPMVEIDGMKLVQTRAILNYIASKYNLYGKDIKERALIDMYIEGIADLGEMILLLPVCPPEEKDAKLALIKEKIKNRYFPAFEKVLKSHGQDYLVGNKLSRADIHLVELLYYVEELDSSLISSFPLLKALKTRISNLPTVKKFLQPGSPRKPPMDEKSLEEARKIFRF
- kcat [20]: 35.4 s⁻¹
- Km [21]: 492 µM
- kcat/Km [22]: 71900 M⁻¹ s⁻¹
- kcat [23]: 45.3 s⁻¹
- Km [24]: 128 µM
- kcat/Km [25]: 101000 M⁻¹ s⁻¹
- kcat/Km [26]: 353000 M⁻¹ s⁻¹
- kcat [27]: 4.67 10^-2/s
- kcat/Km [28]: 1380 M⁻¹ s⁻¹
- kcat/Km [29]: 4320 M⁻¹ s⁻¹
- kcat/Km [30]: 6.49 10^-2/mM/s
- kcat/Km [31]: 21600 M⁻¹ s⁻¹
